Experimental data from ChEMBL document CHEMBL1131340, “alpha-Substituted malonester amides: tools to define the relationship between ACAT inhibition and adrenal toxicity” (J Med Chem, 1998).

Experiments:
[1] = molecular target: T1, Sterol O-acyltransferase 1 (Rattus norvegicus, UniProt O70536); test: In vitro Acyl coenzyme A:cholesterol acyltransferase inhibition in hepatic microsomes isolated from cholesterol-fed rats; set-up: species or system Liver
T1 sequence (O70536 whole entry): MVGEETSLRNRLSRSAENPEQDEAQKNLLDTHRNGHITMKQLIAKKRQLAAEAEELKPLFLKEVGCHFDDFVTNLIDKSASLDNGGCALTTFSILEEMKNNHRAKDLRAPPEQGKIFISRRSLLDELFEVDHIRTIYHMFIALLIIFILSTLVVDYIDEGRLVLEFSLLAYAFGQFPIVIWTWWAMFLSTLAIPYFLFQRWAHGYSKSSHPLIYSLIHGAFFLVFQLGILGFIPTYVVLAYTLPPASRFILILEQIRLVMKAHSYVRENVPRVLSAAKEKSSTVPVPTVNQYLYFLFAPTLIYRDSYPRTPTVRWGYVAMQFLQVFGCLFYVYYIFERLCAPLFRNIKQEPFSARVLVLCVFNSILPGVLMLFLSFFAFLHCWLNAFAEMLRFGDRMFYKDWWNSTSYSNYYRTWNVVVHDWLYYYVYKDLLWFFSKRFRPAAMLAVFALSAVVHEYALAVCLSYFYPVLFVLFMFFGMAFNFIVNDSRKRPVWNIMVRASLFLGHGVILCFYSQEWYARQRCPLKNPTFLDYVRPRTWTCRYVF
Procedure, shortened: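 Hepatic microsomes from cholesterol-fed rats (LAI screen); ACAT inhibition reported as IC50.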

Rattus norvegicus [2] = test: Percent change in total cholesterol level in cholic acid (0.5%),cholesterol(1.5%),peanut oil(5.5%) fed rats at 30 mg/kg.; assay type: functional
Procedure, shortened: (§1)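 Acute screen (APCC) in male Sprague-Dawley rats, 200–225 g. Compound given orally as a suspension in water with carboxymethylcellulose (1.5%) and Tween-20 (0.2%). Rats then ate a high-fat, high-cholesterol PCC meal (peanut oil 5.5%, cholesterol 1.5%, cholic acid 0.5%). Plasma total cholesterol measured and expressed as percent change from controls.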

Rattus norvegicus [3] = test: Percent change in total cholesterol level in cholic acid (0.5%),cholesterol(1.5%),peanut oil(5.5%) fed rats at 3 mg/kg.; assay type: functional; procedure, shortened: as §1
Rattus norvegicus [4] = test: Percent of high density lipoprotein cholesterol was measured in cholesterol fed rat at the dose of 10 mg/kg; assay type: functional
Rattus norvegicus [5] = test: Percent of non high density lipoprotein cholesterol measured in cholesterol fed rat at the dose of 10 mg/kg; assay type: functional
Rattus norvegicus [6] = test: Percent of high density lipoprotein cholesterol was in cholesterol fed rat at the dose of 30 mg/kg; assay type: functional
Rattus norvegicus [7] = test: Percent of non high density lipoprotein cholesterol measured in cholesterol fed rat at the dose of 30 mg/kg; assay type: functional
Rattus norvegicus [8] = test: Percent of high density lipoprotein cholesterol was in cholesterol fed rat at the dose of 10 mg/kg; assay type: functional
[9] = molecular target: T2, Acyl-CoA:cholesterol acyltransferase (Oryctolagus cuniculus) (UniProt Q95214); test: Percent inhibition of cholesterol of ACAT by ABIO bioassay at the dose of 25 mg/kg in rabbits.; assay type: functional, organism-based; set-up: dose 25 mg/kg
T2 sequence (whole entry): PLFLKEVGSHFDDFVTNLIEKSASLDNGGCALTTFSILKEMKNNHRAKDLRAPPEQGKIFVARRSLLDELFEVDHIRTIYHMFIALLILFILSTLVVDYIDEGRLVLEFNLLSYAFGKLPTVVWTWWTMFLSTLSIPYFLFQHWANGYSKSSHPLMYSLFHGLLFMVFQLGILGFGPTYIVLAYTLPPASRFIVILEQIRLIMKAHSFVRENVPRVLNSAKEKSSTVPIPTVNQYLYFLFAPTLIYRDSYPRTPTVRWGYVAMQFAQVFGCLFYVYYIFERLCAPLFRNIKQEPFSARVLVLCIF
Procedure, shortened: (§2)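 Oral bioactivity (ABIO) in male New Zealand White rabbits, 1.2–1.5 kg. Compound given at 25 or 50 mg/kg in the daily meal (3% peanut oil, 3% coconut oil). Plasma extracts incubated with rat liver microsomes and ACAT reaction inhibition expressed as relative percent inhibition.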

Oryctolagus cuniculus [10] = test: Plasma drug levels at the dose of 50 mg/kg in rabbit; assay type: functional, organism-based; set-up: dose 50 mg/kg
Procedure, shortened: (§3)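 Male New Zealand White rabbits, 1.2–1.5 kg, dosed at 25 or 50 mg/kg in the daily meal (3% peanut oil, 3% coconut oil). Blood taken predose and at intervals up to 24 h. Plasma solvent-extracted and assayed by HPLC–UV; limit of quantitation 20 ng/mL.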

Oryctolagus cuniculus [11] = test: Plasma drug levels at the dose of 25 mg/kg in rabbit; assay type: functional, organism-based; set-up: dose 25 mg/kg; procedure, shortened: as §3
Rattus norvegicus [12] = organism: Rattus norvegicus; test: Percent of non high density lipoprotein cholesterol was measured in cholesterol fed rat by using aqueous vehicle; assay type: functional
Procedure, shortened: (§4)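 Chronic PCC rat screen with drug and PCC diet given together for 7 days. Compound dosed either in an aqueous carboxymethylcellulose vehicle (PCC-CMC) or in an oleic acid vehicle (PCC-OA). Change in plasma non-HDL-C measured.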

Rattus norvegicus [13] = organism: Rattus norvegicus; test: Percent of non high density lipoprotein cholesterol was measured in cholesterol fed rat by using oleic acid vehicle; assay type: functional; procedure, shortened: as §4
[14] = molecular target: T2, Acyl-CoA:cholesterol acyltransferase (Oryctolagus cuniculus); test: Percent inhibition of cholesterol of ACAT by ABIO bioassay at the dose of 50 mg/kg in rabbits.; assay type: functional, organism-based; set-up: dose 50 mg/kg; procedure, shortened: as §2
Rattus norvegicus [15] = test: Percent of total cholesterol was measured in cholesterol fed rat at the dose of 3 mg/kg
Rattus norvegicus [16] = test: Percent of total cholesterol was measured in cholesterol fed rat at the dose of 30 mg/kg

SMILES | IC50 [1] | Delta TC (Rattus norvegicus [2]) | Delta TC (Rattus norvegicus [3]) | also measured
CCCCCCCCCCCCCCCCOC(=O)C(C(=O)Nc1c(C(C)C)cccc1C(C)C)c1ccccc1 (stereo unspecified) | – | -26% | – | –
CCCCCCCCCCCCOC(=O)C(C(=O)Nc1c(OC)cc(OC)cc1OC)c1ccccc1 (stereo unspecified) | – | -51% | -51% | Of HDL-C (Rattus norvegicus [6]): 127%; Of non-HDL-C (Rattus norvegicus [7]): -71%
CCCCCCCOC(=O)C(C(=O)Nc1c(C(C)C)cccc1C(C)C)c1ccccc1 (stereo unspecified) | 50 nM | -71% | -47% | Of HDL-C (Rattus norvegicus [8]): 2%; Of non-HDL-C (Rattus norvegicus [5]): -21%
CCCCCCCCCCCCOC(=O)C(C(=O)Nc1c(C(C)C)cccc1C(C)C)c1ccccn1 (stereo unspecified) | 8 nM | -43% | – | –
CCCCCCCCCCCCCCC(C)(C)OC(=O)C(C(=O)Nc1c(C(C)C)cccc1C(C)C)c1ccccc1 (stereo unspecified) | 72 nM | -37% | – | –
CCOC(=O)C(F)C(=O)Nc1c(C(C)C)cccc1C(C)C (stereo unspecified) | > 1000 nM | 1% | – | –
CCCCCCCCOC(=O)C(C(=O)Nc1c(C(C)C)cccc1C(C)C)c1ccccc1 (stereo unspecified) | – | -56% | -46% | –
CCCCCCCCCCCCOC(=O)C(F)C(=O)Nc1c(C(C)C)cccc1C(C)C (stereo unspecified) | 32 nM | -36% | – | –
CCCCCCCCCCC(C)OC(=O)C(C(=O)Nc1c(C(C)C)cccc1C(C)C)c1ccccc1 (stereo unspecified) | 13 nM | -37% | – | Of HDL-C (Rattus norvegicus [6]): 97%; Of non-HDL-C (Rattus norvegicus [7]): -64%
CCCCCCCCCCCCCCOC(=O)C(C(=O)Nc1c(C(C)C)cccc1C(C)C)c1ccccc1 (stereo unspecified) | 16 nM | -49% | – | Of HDL-C (Rattus norvegicus [6]): 28%; Of non-HDL-C (Rattus norvegicus [7]): -57%
CCOC(=O)C(C)(C)C(=O)Nc1c(C(C)C)cccc1C(C)C | > 1000 nM | -24% | – | –
CCCCCCCCCOC(=O)C(C(=O)Nc1c(C(C)C)cccc1C(C)C)c1ccccc1 (stereo unspecified) | 12 nM | -67% | -53% | –
CCCCCCCCCCCCC(C)(C)OC(=O)C(C(=O)Nc1c(C(C)C)cccc1C(C)C)c1ccccc1 (stereo unspecified) | 12 nM | -26% | – | –
CCCCCCCCCCCCC(C)OC(=O)C(C(=O)Nc1c(C(C)C)cccc1C(C)C)c1ccccc1 (stereo unspecified) | – | -61% | -46% | Of HDL-C (Rattus norvegicus [6]): 215%; Of non-HDL-C (Rattus norvegicus [7]): -75%
CCCCC(C)(C)OC(=O)C(C(=O)Nc1c(C(C)C)cccc1C(C)C)c1ccccc1 (stereo unspecified) | – | -72% | -65% | –

Further lines, with some results ahead:

IC50 [1] | SMILES | Delta TC (Rattus norvegicus [2]) | Delta TC (Rattus norvegicus [3]) | also measured
40 nM | CCCCCC(C)OC(=O)C(C(=O)Nc1c(C(C)C)cccc1C(C)C)c1ccccc1 (stereo unspecified) | -67% | -61% | Delta HDL-C (Rattus norvegicus [4]): -1%; Delta non HDL-C (Rattus norvegicus [5]): -18%
200 nM | CCCCCCCCCCCCCCCCCCOC(=O)C(C(=O)Nc1c(C(C)C)cccc1C(C)C)c1ccccc1 (stereo unspecified) | -25% | – | –
21 nM | CCCCCCCCCCCCC(C)OC(=O)C(C)(C)C(=O)Nc1c(C(C)C)cccc1C(C)C (stereo unspecified) | – | – | –
30 nM | CCCCCCCCCCCCC(C)OC(=O)C(C(=O)Nc1c(OC)cc(OC)cc1OC)c1ccccc1 (stereo unspecified) | -59% | -48% | Of HDL-C (Rattus norvegicus [6]): 272%; Of non-HDL-C (Rattus norvegicus [7]): -85%
56 nM | CCCCCCCCCCCCOC(=O)C(C(=O)Nc1c(C(C)C)cc(C(C)C)cc1C(C)C)c1ccccc1 (stereo unspecified) | -21% | – | –
10 nM | CCCCCCCCCCCCOC(=O)C(C(=O)Nc1c(C(C)C)cccc1C(C)C)c1ccccc1 (stereo unspecified) | -63% | -29% | inhibition [9]: 99%; Plasma level (Oryctolagus cuniculus [10]): 140 ng/mL; Plasma level (Oryctolagus cuniculus [11]): 131 ng/mL; Non-HDL-C (Rattus norvegicus [12]): -54%; Non-HDL-C (Rattus norvegicus [13]): -54%; Of HDL-C (Rattus norvegicus [6]): 148%; Of non-HDL-C (Rattus norvegicus [7]): -80%; inhibition [14]: 100%; TC (Rattus norvegicus [15]): -29%; TC (Rattus norvegicus [16]): -63%
> 5000 nM | CCOC(=O)C(C(=O)Nc1c(C(C)C)cccc1C(C)C)c1ccccc1 (stereo unspecified) | -23% | – | –
> 1000 nM | CCCOC(=O)C(C(=O)Nc1c(C(C)C)cccc1C(C)C)c1ccccc1 (stereo unspecified) | -20% | – | –
13 nM | CCCCCCCCCCOC(=O)C(C(=O)Nc1c(C(C)C)cccc1C(C)C)c1ccccc1 (stereo unspecified) | -58% | -27% | Of HDL-C (Rattus norvegicus [8]): -5%; Of non-HDL-C (Rattus norvegicus [5]): 21%
20 nM | CCCCCCCCCCCCC(C)(C)OC(=O)C(C(=O)Nc1c(OC)cc(OC)cc1OC)c1ccccc1 (stereo unspecified) | – | – | –
180 nM | CCCCCCCCCCCCOC(=O)C(C(=O)Nc1c(C(C)C)cc(C(C)C)cc1C(C)C)c1ccccn1 (stereo unspecified) | -9% | – | –
